Bioassay records as filed in PubChem BioAssay.
FGF22 binding = shifts melting point of recombinant human FGF22; Q9HCT0; recombinant FGF22 thermal shift, SYPRO orange fluorescence; percent of sucrose octasulfate shift, DMSO zero; activity (Tm shift, normalised), % at 9.99 µM; hit rate 1.5% among 340,000; AID 651658;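 active = mean Tm shift, scaled 0 neutral to 100 positive control, at about 1.3% or above, every replicate too, limit read from the data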
Target sequence (Q9HCT0 whole entry, looked up): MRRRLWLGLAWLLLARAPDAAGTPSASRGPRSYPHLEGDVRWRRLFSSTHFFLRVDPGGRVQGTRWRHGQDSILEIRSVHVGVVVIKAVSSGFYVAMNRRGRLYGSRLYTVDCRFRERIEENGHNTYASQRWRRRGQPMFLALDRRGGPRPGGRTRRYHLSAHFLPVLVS
FN deposit inh = fibronectin deposition inhibition. AH1F fibroblasts, Alexa488-fibronectin deposition fluorescence, overnight. inhibition, % at 12.6 µM. hit rate 0.086% among 350,000. AID 743247;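 active = mean inhibition across replicates of 30% or more, regardless of how many single replicates reach that level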
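material = AH1F fibroblast monolayer depositing Alexa488-labelled fibronectin into matrix | amount = 10000 AH1F cells/well | buffer or medium = DMEM plus 2% serum, read in PBS | incubation = 1 h cell adhesion before compound, then overnight fibronectin incubation | detection = fluorescence at 485 nm excitation, 525 nm emission | evaluation = percent inhibition as loss of matrix-bound fibronectin fluorescence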
rRNA inh HTS = inhibitors of bacterial rRNA selective over humanized ribosomes; hit rate 1.6% among 350,000; GFP signal change (wild-type ribosome), % (test concentration not listed); E. coli WT GFP vs humanized-ribosome RFP mutants, fluorescence, 24 h; hits give low values; DMSO median 0, no signal -100;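 active = significant combined selectivity score with lowered wild-type GFP, culture density cut under 30%, mutant RFP and density less affected; inactive = any of these conditions unmet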
SIRT5 block = blocks human SIRT5 desuccinylation of peptide; Purified SirT5, succinyl-peptide AMC, trypsin-coupled fluorescence; hit rate 1.1% among 330,000; inhibition, % at 15 µM; Q9NXA8; in the data active = inhibition above about 15%
Target sequence (Q9NXA8 whole entry, looked up): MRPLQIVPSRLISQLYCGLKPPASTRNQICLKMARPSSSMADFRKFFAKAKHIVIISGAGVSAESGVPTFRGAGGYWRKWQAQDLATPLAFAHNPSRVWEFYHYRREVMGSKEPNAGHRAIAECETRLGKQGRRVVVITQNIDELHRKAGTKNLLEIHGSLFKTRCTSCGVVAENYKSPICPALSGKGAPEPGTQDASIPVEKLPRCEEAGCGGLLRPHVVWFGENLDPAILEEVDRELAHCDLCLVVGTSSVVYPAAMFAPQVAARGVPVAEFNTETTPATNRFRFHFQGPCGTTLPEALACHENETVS
E-sel inducer = induces E-selectin expression in human endothelial cells | activation, % at 7.58 µM | HUVEC E-selectin immunofluorescence imaging; normalized: neutral wells 0, TNF-alpha wells 100 | P16581 | hit rate 0.37% among 260,000 | AID 686992;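 active = mean E-selectin-positive cell signal at least 10% of the positive control, reached in at least 60% of replicates, without over 20% cell loss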
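Assay system: HUVEC, human umbilical vein endothelial cells / Amount: 3,000 HUVEC/well / Controls: TNF-alpha positive control, DMSO neutral control / Compound dosing: single concentration / Medium: EGM-2 over gelatin coat / Evaluation: percent E-selectin-positive cells / Signal: immunofluorescence imaging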
Statin myotox sup = protects C2C12 myotubes from simvastatin toxicity; ATP luminescence, 48 h; scaled: DMSO 0, geranylgeraniol control 100; AID 602340; hit rate 0.78% among 330,000; rescue of ATP level, % at 7.49 µM;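 active = mean ATP rescue above about 67%, or every replicate alone reaching that limit, limit read from the data, passing the limit was not always enough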;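 also: myotubes were challenged with 10 µM simvastatin during compound exposure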
A number is an active result; - = inactive; . = no result shown; + = active, no number; ! = repeats disagree. In the library only some 4% were active in any assay of this set; here they are far more common.

SMILES	FGF22 binding	FN deposit inh	rRNA inh HTS	SIRT5 block	E-sel inducer	Statin myotox sup
CCN(C(=O)COC(=O)CNC(=O)c1ccccc1C)C1=CCCCC1	-	-	.	23.6	.	-
CCO/C=C1\C(=O)N(c2ccccc2)C(=O)c2ccccc21	.	.	.	.	.	-
Cc1cccc2c(N=O)c(O)n(CCc3ccccc3)c12	-	-	-	16	-	-
COCC#Cc1ccc([C@@H]2[C@H]3CN(C(=O)C4CC4)CC(=O)N3[C@H]2CO)cc1	.	-	-	-	-	.
O=C(CN1C(=O)c2ccccc2C1=O)Nc1cccc(Cl)c1	-	-	-	-	-	-
O=C1[C@H](Cc2ccccc2)CCn2cc(nn2)COCC2CCCN12 (some centres not stated)	-	-	-	-	-	.
C[C@@H]1CN([C@H](C)CO)C(=O)CCCn2cc(nn2)CO[C@H]1CN(C)Cc1ccc(-c2ccccc2)cc1	-	-	-	-	-	-
Cc1cc(NN=Cc2ccccn2)nc2ccccc12	-	-	.	.	-	.
CCS(=O)(=O)N1CCC2(CC1)CN(C(=O)NC(C)C)[C@H](CO)c1c2c2ccc(OC)cc2n1C	-	.	-	-	-	.
OC[C@H]1[C@@H](c2ccc(-c3cccnc3)cc2)[C@H]2CN(CC3CC3)CCCCN21	-	.	-	-	-	-
Cc1cc(N/N=C/c2ccccc2F)nc(NCc2ccccc2)n1	-	-	-29.6	-	-	-
Cc1ccc(NC(=S)NC(=O)c2cncc(Br)c2)cc1Cl	-	-	-	29.2	-	.
Cc1ccc(S(=O)(=O)N(C)C[C@@H]2OCc3cn(nn3)CCCC(=O)N([C@@H](C)CO)C[C@@H]2C)cc1	-	-	-	-	-	-
CCC(=O)Oc1ccc(C(=O)Nc2cccc(C(=O)NCC(C)C)c2)cc1	43	-	-	-	-	.
CS(=O)(=O)N(CCc1ccccc1)CC(N)=O	.	.	.	.	.	102.5
Cc1nc(C)c(C(=O)N2CCCC(C(=O)c3cc(F)ccc3F)C2)s1 (configuration not stated)	-	-	-	-	-	-
Cc1ccc(S(=O)(=O)N[C@H]2CC[C@H](CCn3cc(C4CCCC4)nn3)O[C@H]2CO)cc1	-	-	-	-	-	-
COc1ccc(-c2cnc3c(c2)C(=O)N([C@H](C)CO)C[C@H](C)[C@H](CN(C)Cc2ccc(C(=O)O)cc2)O3)cc1	-	.	-	-	-	-
C/C(=N/NC(=O)c1sc(NS(=O)(=O)c2ccc(C)cc2)nc1C)c1sc(N)nc1C	43.4	-	-	-	.	.
C=CC[C@]1(C(=O)NCc2ccccc2)N=C(c2ccc(OCCCO)cc2)O[C@H]1c1ccccc1	-	.	.	-	.	.
Cc1nc(N2CCCCC2)sc1C(=O)c1ccc(SCCO)c([N+](=O)[O-])c1	-	-	-20.2	-	-	-
O=C(COC(=O)c1ccc(-n2cnnn2)cc1)c1ccc(Br)cc1	-	-	-	-	27	-
CC1(C)CC(=O)c2cnc3c(C#N)cnn3c2C1	43.7	-	-	-	-	-
Cc1nc(SCCC(=O)O)c2cc(-c3ccccc3)sc2n1	-	-	-	-	.	66.8
Cc1ccc(CN2CCC(C(=O)NCCC(C)C)CC2)o1	.	.	.	.	.	109
SMILES	FGF22 binding	FN deposit inh	rRNA inh HTS	SIRT5 block	E-sel inducer	Statin myotox sup
CCN1C(=O)[C@H]2[C@@H](c3ccc(C)cc3)N[C@]3(CCCN(Cc4ccc(Cl)cc4)C3=O)[C@H]2C1=O	-	-	-20.2	-	-	-
CC(C)(C)Cc1nc2ccccc2n1CCc1ccccc1	.	-	.	.	.	-
COc1ccccc1-c1ccc([C@@H]2[C@H](C#N)N[C@@H]2CO)cc1	-	-	-	-	-	-
Cc1ccc(Cn2nnnc2CN2CCC(O)(c3ccc(F)cc3)CC2)cc1	-	.	-27.2	-	.	-
Cc1cccc(-n2ncc3c(NCCc4ccc(S(N)(=O)=O)cc4)ncnc32)c1	-	-	-	-	-	104.8
COc1ccc2c3c([nH]c2c1)[C@H](CO)N(Cc1ccncc1)CC31CN(CC2CCOCC2)C1	-	.	-	-	-	.
COc1ccccc1C(=O)Nc1c(C(=O)N(CCN(C)C)Cc2ccco2)oc2ccccc12	-	-	-40	-	.	-
O=C(NC(=S)Nc1ccc(Br)cn1)c1cncc(Br)c1	.	.	.	.	.	-
CC(C)CNC(=O)c1coc(=O)c(Br)c1	.	+	.	.	.	-
NS(=O)(=O)c1ccc(CCNC(=O)C(=O)c2c[nH]c3ccccc23)cc1	-	-	-22	-	-	.
CCOC(=O)c1c(-c2ccc(OC)c(OC)c2)csc1NC(=O)C1CCCO1 (configuration not stated)	-	-	-37.0	-	-	.
CO[C@H]1CN(C)C(=O)c2ccc(NC(=O)c3cc(C)on3)cc2OC[C@H](C)N(CC2CC2)C[C@H]1C	-	-	-	-	-	-
O=C(OC(C(=O)NCc1ccccc1)c1ccccc1F)c1ccco1 (configuration not stated)	-	-	-	-	.	-
C[C@H](CO)N1C[C@H](C)[C@@H](CN(C)S(C)(=O)=O)Oc2ccc(NC(=O)C3CCCCC3)cc2CC1=O	-	.	-	-	27	-
CCc1cc(C(=O)c2ccc(OC)cc2)c(NC(=O)CCC(=O)O)s1	-	-	-41.8	-	-	.
O=C(Nc1cccnc1)c1ccc(Cl)c(S(=O)(=O)N2CCc3ccccc32)c1	-	-	-26	-	-	.
C/C(=N\NC(=O)c1cccnc1)c1cc2ccccc2o1	43.1	-	-	-	.	.
COc1ccc(C=NNC(=O)c2ccccc2NS(=O)(=O)c2cccs2)cc1O	-	-	-26	-	-	-
O=C(NCC1(c2ccccc2)CCCC1)c1ccccc1Br	-	-	.	-	-	.
COc1ccccc1C(=O)N1C[C@@H]2[C@H](c3ccccc31)[C@H](CO)N2Cc1ccc(F)cc1	-	.	-	.	-	-
Cc1ccc(S(=O)(=O)Nc2cccc3c2O[C@@H](CN(C)C(=O)NC(C)C)[C@@H](C)CN([C@H](C)CO)C3=O)cc1	-	.	-	-	-	-
CC1(CCc2ccccc2)NC(=O)N(CC(=O)Nc2ccc(OC(F)F)cc2)C1=O (configuration not stated)	-	-	-29	-	.	-
O=C(C1CCC1)N1CCCc2cc(S(=O)(=O)N3CCN(c4ccccc4)CC3)ccc21	-	-	-	-	.	149.0
CN(C)C(=O)C[C@@H]1C[C@@H]2c3cc(NC(=O)Nc4ccccc4)ccc3O[C@@H]2[C@H](CO)O1	-	-	-	.	-	-
